Measured values published in ChEMBL document CHEMBL3232885, “Synthesis, characterization and pharmacological screening of some novel 5-imidazopyrazole incorporated polyhydroquinoline derivatives” (Eur J Med Chem, 2014).
In brackets after ≈: the same amount, converted by molar mass.

Legend:
Streptococcus pneumoniae = assay: Antibacterial activity against Streptococcus pneumoniae MTCC 1936 assessed as growth inhibition after 24 to 48 hrs by broth microdilution method; format: functional
How it was run: (§1)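 Bacteria were grown in Mueller-Hinton broth with inoculum adjusted to 10⁸ CFU mL⁻¹ by turbidity. Compounds were serially diluted in 2% aqueous DMSO and incubated at 37 °C overnight. Growth was checked by subculture at 24 and 48 h. MIC was taken as the highest dilution with no turbidity after spot subculture.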

Clostridium tetani = assay: Antibacterial activity against Clostridium tetani MTCC 449 assessed as growth inhibition after 24 to 48 hrs by broth microdilution method; format: functional
Escherichia coli = assay: Antibacterial activity against Escherichia coli MTCC 443 assessed as growth inhibition after 24 to 48 hrs by broth microdilution method; format: functional; how it was run: as §1
Salmonella typhi = assay: Antibacterial activity against Salmonella typhi MTCC 98 assessed as growth inhibition after 24 to 48 hrs by broth microdilution method; format: functional, Salmonella enterica subsp. enterica serovar Typhi; details: Salmonella enterica
Vibrio cholerae = assay: Antibacterial activity against Vibrio cholerae MTCC 3906 assessed as growth inhibition after 24 to 48 hrs by broth microdilution method; format: functional
Bacillus subtilis = assay: Antibacterial activity against Bacillus subtilis MTCC 441 assessed as growth inhibition after 24 to 48 hrs by broth microdilution method; format: functional; how it was run: as §1
[1] = system: Mycobacterium tuberculosis; assay: Antitubercular activity against Mycobacterium tuberculosis H37Rv assessed as inhibition of colony formation at 250 ug/mL after 2 to 4 weeks by Lowensteine-Jensen method relative to control; format: functional
Aspergillus fumigatus = assay: Antifungal activity against Aspergillus fumigatus MTCC 3008 assessed as growth inhibition after 24 to 48 hrs by broth microdilution method; format: functional
How it was run: (§2)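 Fungal nutrition used Sabouraud Dextrose broth with inoculum at 10⁸ CFU mL⁻¹ by turbidity. Serial compound dilutions were made in 2% DMSO in water. Growth was noted on subculture after 24 and 48 h. MIC was taken as the highest dilution preventing visible turbidity after spot subculture.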

Candida albicans = assay: Antifungal activity against Candida albicans MTCC 227 assessed as growth inhibition after 24 to 48 hrs by broth microdilution method; format: functional; how it was run: as §2
[2] = system: Mycobacterium tuberculosis; assay: Antitubercular activity against Mycobacterium tuberculosis H37Rv assessed as inhibition of colony formation at 100 ug/mL after 2 to 4 weeks by Lowensteine-Jensen method relative to control; format: functional
Plasmodium falciparum = assay: Antimalarial activity against chloroquine/quinine sensitive Plasmodium falciparum assessed as parasite growth inhibition after 48 hrs; format: functional, organism-based

| Molecule | MIC (Streptococcus pneumoniae) [µg/mL] | MIC (Clostridium tetani) [µg/mL] | MIC (Escherichia coli) [µg/mL] | MIC (Salmonella typhi) [µg/mL] | MIC (Vibrio cholerae) [µg/mL] | MIC (Bacillus subtilis) [µg/mL] | inhibition at 250 µg/mL [1] [%] | MIC (Aspergillus fumigatus) [µg/mL] | MIC (Candida albicans) [µg/mL] | inhibition at 100 µg/mL [2] [%] | IC50 (Plasmodium falciparum) [µg/mL] |
| --- | --- | --- | --- | --- | --- | --- | --- | --- | --- | --- | --- |
| CCn1cc(C(=O)O)c(=O)c2cc(F)c(N3CCNCC3)cc21 [NORFLOXACIN] | 250 (≈ 783 µM) | 25 (≈ 78.3 µM) | 50 (≈ 157 µM) | 50 (≈ 157 µM) | 50 (≈ 157 µM) | 25 (≈ 78.3 µM) | – | – | – | – | – |
| Cc1nn(-c2ccccc2)c(-n2ccnc2)c1C1C(C#N)=C(N)N(c2ccc(Cl)cc2)C2=C1C(=O)CC(C)(C)C2 (stereo not given) | 125 (≈ 227 µM) | 125 (≈ 227 µM) | 500 (≈ 909 µM) | 500 (≈ 909 µM) | 250 (≈ 454 µM) | 200 (≈ 364 µM) | 84 | 500 (≈ 909 µM) | > 1000 | 76 | 0.073 (≈ 0.133 µM) |
| Cc1nn(-c2ccccc2)c(-n2ccnc2)c1C1C(C(N)=O)=C(N)N(c2ccccc2)C2=C1C(=O)CC(C)(C)C2 (stereo not given) | 200 (≈ 375 µM) | 125 (≈ 234 µM) | 200 (≈ 375 µM) | 250 (≈ 468 µM) | 250 (≈ 468 µM) | 125 (≈ 234 µM) | 7 | 1000 (≈ 1870 µM) | 250 (≈ 468 µM) | 4 | 0.62 (≈ 1.16 µM) |
| Cc1nn(-c2ccccc2)c(-n2ccnc2)c1C1C(C#N)=C(N)N(c2ccccc2O)C2=C1C(=O)CC(C)(C)C2 (stereo not given) | 125 (≈ 235 µM) | 200 (≈ 376 µM) | 250 (≈ 470 µM) | 250 (≈ 470 µM) | 125 (≈ 235 µM) | 100 (≈ 188 µM) | 45 | 500 (≈ 941 µM) | 1000 (≈ 1880 µM) | 38 | 0.71 (≈ 1.34 µM) |
| Cc1nn(-c2ccccc2)c(-n2ccnc2)c1C1C(C(N)=O)=C(N)N(c2cccc(O)c2)C2=C1C(=O)CC(C)(C)C2 (stereo not given) | 125 (≈ 227 µM) | 200 (≈ 364 µM) | 125 (≈ 227 µM) | 200 (≈ 364 µM) | 200 (≈ 364 µM) | 200 (≈ 364 µM) | 84 | 500 (≈ 910 µM) | 500 (≈ 910 µM) | 75 | 0.57 (≈ 1.04 µM) |
| Cc1nn(-c2ccccc2)c(-n2ccnc2)c1C1C(C#N)=C(N)N(c2ccc(O)cc2)C2=C1C(=O)CC(C)(C)C2 (stereo not given) | 200 (≈ 376 µM) | 500 (≈ 941 µM) | 200 (≈ 376 µM) | 250 (≈ 470 µM) | 250 (≈ 470 µM) | 250 (≈ 470 µM) | 94 | 1000 (≈ 1880 µM) | 500 (≈ 941 µM) | 94 | 1.23 (≈ 2.31 µM) |
| CCOC(=O)C1=C(N)N(c2ccc(O)cc2)C2=C(C(=O)CCC2)C1c1c(C)nn(-c2ccccc2)c1-n1ccnc1 (stereo not given) | 250 (≈ 454 µM) | 200 (≈ 363 µM) | 62.5 (≈ 114 µM) | 200 (≈ 363 µM) | 200 (≈ 363 µM) | 200 (≈ 363 µM) | 41 | 500 (≈ 908 µM) | 500 (≈ 908 µM) | 37 | 0.067 (≈ 0.122 µM) |
| Cc1nn(-c2ccccc2)c(-n2ccnc2)c1C1C(C(N)=O)=C(N)N(c2ccc(O)cc2)C2=C1C(=O)CC(C)(C)C2 (stereo not given) | 250 (≈ 455 µM) | 250 (≈ 455 µM) | 250 (≈ 455 µM) | 125 (≈ 227 µM) | 250 (≈ 455 µM) | 200 (≈ 364 µM) | 70 | 1000 (≈ 1820 µM) | 500 (≈ 910 µM) | 61 | 0.057 (≈ 0.104 µM) |
| COC1=CC(=O)C[C@@H](C)[C@]12Oc1c(Cl)c(OC)cc(OC)c1C2=O [GRISEOFULVIN] | – | – | – | – | – | – | – | 100 (≈ 283 µM) | 100 (≈ 283 µM) | – | – |
| O=C(N[C@H](CO)[C@H](O)c1ccc([N+](=O)[O-])cc1)C(Cl)Cl [CHLORAMPHENICOL] | 100 (≈ 309 µM) | 25 (≈ 77.4 µM) | 10 (≈ 30.9 µM) | 50 (≈ 155 µM) | 50 (≈ 155 µM) | 50 (≈ 155 µM) | – | – | – | – | – |
| NYSTATIN | – | – | – | – | – | – | – | 500 | 100 | – | – |
| Cc1nn(-c2ccccc2)c(-n2ccnc2)c1C1C(C#N)=C(N)N(c2cccc(O)c2)C2=C1C(=O)CC(C)(C)C2 (stereo not given) | 200 (≈ 376 µM) | 200 (≈ 376 µM) | 200 (≈ 376 µM) | 250 (≈ 470 µM) | 62.5 (≈ 118 µM) | 500 (≈ 941 µM) | 38 | 500 (≈ 941 µM) | 1000 (≈ 1880 µM) | 34 | 0.034 (≈ 0.064 µM) |
| CCOC(=O)C1=C(N)N(c2ccc(C)cc2)C2=C(C(=O)CC(C)(C)C2)C1c1c(C)nn(-c2ccccc2)c1-n1ccnc1 (stereo not given) | 100 (≈ 173 µM) | 250 (≈ 434 µM) | 125 (≈ 217 µM) | 100 (≈ 173 µM) | 100 (≈ 173 µM) | 250 (≈ 434 µM) | 12 | > 1000 | 1000 (≈ 1730 µM) | 6 | 1.79 (≈ 3.1 µM) |
